The list is not random: actives were taken first. Their share in the collection is about 9.6%.
PMI act hi M6P: PMI (human) activation, high substrate; P34949; coupled PMI enzyme assay, resazurin fluorescence, 20 min; stronger effect = higher value; 1 = untreated enzyme, 0 = substrate-free blank; activation factor at 20 µM; 190,000 tested, 0.34% active; AID 1216;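 active = activation factor of 2 or more at 20 µM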
Target sequence (P34949 whole entry, looked up): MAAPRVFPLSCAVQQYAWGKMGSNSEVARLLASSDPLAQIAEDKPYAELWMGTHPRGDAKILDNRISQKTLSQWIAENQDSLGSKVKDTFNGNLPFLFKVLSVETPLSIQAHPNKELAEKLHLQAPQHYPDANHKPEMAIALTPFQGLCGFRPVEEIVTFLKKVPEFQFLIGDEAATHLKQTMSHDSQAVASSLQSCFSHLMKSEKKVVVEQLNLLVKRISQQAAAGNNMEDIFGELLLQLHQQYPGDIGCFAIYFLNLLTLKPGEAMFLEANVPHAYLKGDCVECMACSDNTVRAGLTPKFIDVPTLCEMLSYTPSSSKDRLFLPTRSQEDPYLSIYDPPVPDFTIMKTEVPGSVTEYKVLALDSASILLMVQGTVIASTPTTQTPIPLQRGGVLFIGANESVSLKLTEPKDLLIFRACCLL
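Test system: human PMI in coupled enzyme assay; Input: PMI at 15 ng/mL final; Medium: HEPES buffer, pH 7.4; Schedule: 20 min incubation at room temperature; Technique: resorufin fluorescence at Ex 544/Em 590 nm; Compound: 20 µM single dose; Probe or stimulus: Near-saturating mannose-6-phosphate, 1.0 mM.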
PTEN del growth: suppresses growth of cells with PTEN deletion | 140,000 tested, 1.2% active | viability, % at 10 µM | AID 827 | HCT116 PTEN-null viability, CellTiter-Glo, 60 h; stronger effect = lower value;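 active = viability at or below a set limit, 4 SD under the median of all tested compounds, cut at about 3.7% in these data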;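 note: PTEN knockout HCT116 line with beta catenin targeted HCT116 as companion control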
PMI activator: activators of human phosphomannose isomerase; purified human PMI, coupled resazurin fluorescence, 20 min; stronger effect = higher value; 1 = vehicle control, 0 substrate-free wells; activation factor at 20 µM; 190,000 tested, 0.005% active; AID 1214;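 active = activation factor of 2 or more at 20 µM, relative to plate controls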
bCat KO growth: beta-catenin-lacking colon tumor cell growth suppression; HCT116 beta-catenin knockout viability, CellTiter-Glo, 60 h; stronger effect = lower value; viability, % at 10 µM; 140,000 tested, 1.5% active; AID 818;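 active = viability at or under a set limit, the compound median less 4 SD, cut at about 6% in these data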
L major viab: reduces viability of Leishmania major promastigotes. resazurin fluorescence viability. inhibition, % at 10 µM. 200,000 tested, 9% active. AID 1063; in the data active = inhibition above about 50%;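 note: promastigotes grown with compound for 44 hours at 28 °C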
A number is an active result; 0 = inactive; - = no result given.

SMILES | PMI act hi M6P | PTEN del growth | PMI activator | bCat KO growth | L major viab
O=C(COc1ccc(S(=O)(=O)NC2CCCCC2)cc1)NC1CCCC1 | 0 | - | 0 | - | 0
Cc1ccc(Nc2nc(N)c([N+](=O)[O-])c(N3CCOCC3)n2)cc1 | 0 | 0 | 0 | 0 | 0
O=C(NCc1ccccn1)C1C2C=CC(C2)C1C(=O)Nc1ccc(F)cc1 (configuration not stated) | 0 | 0 | 0 | 0 | 76
O=C(N/N=C/c1cccc(OC(=O)N2CCOCC2)c1)c1cccs1 | 0 | 0 | 0 | 0 | 0
O=C(COc1ccc(S(=O)(=O)NC2CCCCC2)cc1)NC1CCCCC1 | 0 | 0 | 0 | 0 | 0
CCN(C(=O)c1cnc(N2CCN(c3ncccn3)CC2)c2ccccc12)c1cccc(Cl)c1 | 0 | 0 | 0 | 4.0 | 0
O=C(/C=C/c1ccccc1)Nc1cccc(S(=O)(=O)Nc2ccccc2F)c1 | 0 | 0 | 0 | 0 | 0
CC(Sc1nnc(-c2ccccc2)c(-c2ccccc2)n1)C(=O)N1CCc2ccccc21 (configuration not stated) | 0 | 0 | 0 | 0 | 0
Cc1nccn1CC(O)Cn1c2ccccc2c2ccccc21 (configuration not stated) | 0 | 0 | 0 | 0 | 0
O=C(N/N=C/c1ccc2c(c1)OCO2)c1ccc(COc2cccc3cccnc23)cc1 | 0 | - | 0 | - | 0
CC1(C)CC(=O)c2cc(C(=O)NCc3ccco3)c(=O)n(-c3ccc(Cl)cc3)c2C1 | 0 | 0 | 0 | 0 | 0
O=C(Oc1cccc(NC(=O)c2ccco2)c1)c1cccc(S(=O)(=O)N2CCCC2)c1 | 0 | 0 | 0 | 0 | 0
CCOC(=O)Cc1csc(NC(=O)NC2(C(F)(F)F)Oc3ccccc3O2)n1 | 0 | 0 | 0 | 0 | 90
COc1cc(/C=C(\C#N)c2nn(CCO)c(N)c2C#N)cc(OC)c1OC | 2.2 | - | 0 | - | 0
C/C(O)=C(/C=Nc1ccccc1)C(=O)Nc1ccccc1 | 0 | - | 0 | - | 0
O=C(OCc1cnc(Cl)s1)c1ccccc1Cl | 0 | 0 | 0 | 0 | 0
O=C(CN1C(=O)C2CC=CCC2C1=O)Nc1ccc(S(=O)(=O)N2CCOCC2)cc1 (configuration not stated) | 0 | - | 0 | - | 0
O=C1C2C3C=CC(C4CC34)C2C(=O)N1/N=C/c1ccc(-c2ccc(Cl)cc2[N+](=O)[O-])o1 (configuration not stated) | 0 | 0 | 0 | 0 | 59.4
Cc1ccc(Oc2nc(CN3CCOCC3)nc3sc4c(c23)CCC(C)C4)cc1C (configuration not stated) | 0 | 0 | 0 | 0 | 96.9
OCCN1CCN(CC(O)COc2ccc(Cl)cc2)CC1 (configuration not stated) | 0 | 0 | 0 | 0 | 74
Cc1ccc2c(c1)c1c(n2CC(O)Cn2c(C)nc3ccccc32)CCCC1 (configuration not stated) | 0 | 0 | 0 | 0 | 0
COc1ccc(Cl)cc1N=Cc1c(O)cc(C)oc1=O | - | - | - | - | 0
COc1ccc(S(=O)(=O)Nc2ccc3cn[nH]c3c2)cc1C | 0 | - | 0 | - | 0
CCc1cc(C(=O)OC)c(NC(=O)C2CC(=O)NN2Cc2ccccc2)s1 (configuration not stated) | 0 | 0 | 0 | 0 | 99
O=C(COC(=O)c1c(Cl)ccc(Cl)c1Cl)NC(=O)NCc1ccccc1 | 0 | 0 | 0 | 0 | 79
SMILES | PMI act hi M6P | PTEN del growth | PMI activator | bCat KO growth | L major viab
NC(=O)C1CCN(Cc2nc(-c3ccccc3)no2)CC1 | 0 | 0 | 0 | 0 | 0
CS(=O)(=O)N1CCN(c2ccc(NC(=O)c3ccccc3)cc2)CC1 | 0 | - | 0 | - | 0
CC1CCN(CCCCOc2cccc(Br)c2)CC1 | 0 | 0 | 0 | 0 | 95
CCOC(=O)N1CCN(S(=O)(=O)c2ccc(C(=O)NNc3nc4cc(C)cc(C)c4s3)cc2)CC1 | 0 | 0 | 0 | 0 | 0
Cc1c(C#N)c(NC(=O)CCl)n(Cc2ccccc2)c1C | 0 | - | 0 | - | 90
Cc1c(NC(=O)CN2CCN(c3ccc(F)cc3)CC2)c(=O)n(-c2ccccc2)n1C | 0 | - | 0 | - | 0
OC(COc1ccc2c(c1)OCO2)CN1CCCCC1 (configuration not stated) | 0 | - | 0 | - | 0
CCC(=O)OCCNc1cc(Sc2nccn2C)c2nonc2c1[N+](=O)[O-] | 0 | 1.7 | 0 | 1.6 | 84.5
Cc1[nH]nc2c1C(c1ccc(-c3ccccc3C#N)o1)C(C#N)=C(N)O2 (configuration not stated) | 0 | 0 | 0 | 0 | 100.1
CC(C)Cn1c(NCCO)nc2ccccc21 | 0 | 0 | 0 | 0 | 0
Cc1cnc(C(=O)NCC(c2ccccc2)c2ccccc2)cn1 | 0 | - | 0 | - | 0
Cc1ccc(OCC(O)CN2CCN(Cc3ccc4c(c3)OCO4)CC2)cc1C (configuration not stated) | 0 | 0 | 0 | 0 | 91
CCOC(=O)/C(=C\c1ccc(OC(F)F)cc1)C1=Nn2c(nnc2-c2ccc(Cl)cc2)SC1 | 0 | 2.1 | 0 | 1.4 | 100
Cc1cc(NC(=O)c2ccccc2[N+](=O)[O-])ccc1Br | 0 | - | 0 | - | 0
CC(C)c1nc(SCC(=O)Nc2nc3c(s2)CCCC3)c2ccccc2n1 | 0 | 0 | 0 | 0 | 0
CCc1ccc2[nH]c(=O)c(CN(Cc3ccc4c(c3)OCO4)Cc3nnnn3C3CCCC3)cc2c1 | 0 | 0 | 0 | 0 | 97.4
CCCCn1c(N)c(N(CCOC)C(=O)CCc2ccc(OC)cc2)c(=O)[nH]c1=O | 0 | 0 | 0 | 0 | 0
CC(CCc1ccccc1)NC(=O)C1CCN(S(=O)(=O)N2CCOCC2)CC1 (configuration not stated) | 0 | 0 | 0 | 0 | 0
C/C(=N\n1cnnc1)c1ccc(C#N)cc1 | 0 | - | 0 | - | 0
O=C(OCn1ncc(Br)c(Br)c1=O)c1ccccc1Cl | 0 | 2.0 | 0 | 1.5 | 101
Cc1c(C#N)c(NC(=O)CCl)n(Cc2ccc(F)cc2)c1C | 0 | - | 0 | - | 92
O=C(c1c[nH]c(C(=O)C(Cl)(Cl)Cl)c1)c1ccc(F)cc1Cl | 0 | - | 0 | - | 71
COc1ccc(-n2c(=O)c3ccccc3n(CC(=O)OCc3ccccc3)c2=O)cc1OC | 0 | - | 0 | - | 0
CCOC(=O)C1(CCc2ccccc2)CCN(C(=O)[C@@H]2C[C@@H](C)NC(=S)N2)CC1 | 0 | - | 0 | - | 0
O=C(CSc1nnc(Cc2ccccc2)o1)Nc1ccc(Br)cn1 | 0 | 0 | 0 | 0 | 0
SMILES | PMI act hi M6P | PTEN del growth | PMI activator | bCat KO growth | L major viab
CCOc1cc(/C=C/C(=O)c2ccc(C)cc2)ccc1OCC(=O)N(C)C | 0 | 1.7 | 0 | 1.6 | 100
C=CCn1c(O)c(N=NC(=S)Nc2ccc(OC)cc2)c2ccccc21 | 0 | 0 | 0 | 0 | 87
COc1ccc(C(=O)/C=C/C(=O)N(CC(=O)NC2CCCCC2)Cc2ccccc2OC)c(O)c1 | 0 | - | 0 | - | 0
CCCn1c(/C=C/c2ccccc2)nc2ccccc21 | 0 | 0 | 0 | 0 | 88
O=C(Nc1ccccc1N1CCCC1)c1cccnc1 | 2.1 | 0 | 0 | 0 | 0
Cc1ccc(S(=O)(=O)c2c(N)n(/N=C/c3ccco3)c3nc4ccccc4nc23)cc1C | 0 | 0 | 0 | 0 | 79
COc1cc2cc(CN(CCc3ccccc3C)C(=S)NCCCN3CCOCC3)c(=O)[nH]c2cc1OC | 0 | - | 0 | - | 0
Cn1cc(C(=O)CCl)c2ccccc21 | 0 | - | 0 | - | 92.0
CC(C)CC(=O)c1c[nH]c(C(=O)NCCCn2ccnc2)c1 | 0 | 0 | 0 | 0 | 0
CCN(Cc1ccccc1)S(=O)(=O)c1cc(C(=O)NCC2CCCCC2)ccc1OC | 0 | 0 | 0 | 0 | 98
N#Cc1ccsc1NC(=O)CN1CCN(S(=O)(=O)c2ccc3ccccc3c2)CC1 | 0 | 0 | 0 | 0 | 65
c1ccc(C2Nc3ccccc3-c3nc4ccccc4n32)cc1 (configuration not stated) | 0 | 0 | 0 | 0 | 69
COc1ccc(O)c(C(=O)c2cc(C(=O)NCCc3ccccc3)c(=O)n(CCc3ccccc3)c2)c1 | 0 | 0 | 0 | 0 | 77.3

Bioassay records (PubChem BioAssay)
